Calls of active or inactive are those of the source.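 How the source made its calls, unless noted: active means viability at or under a set limit in both replicates, limit being median viability minus 3 SD (cut at about 48% in these data, passing the limit was not always enough); inconclusive means at or under the limit in just one replicate; inactive means at or above the limit in both replicates.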
Experiments:
[1] = reducers of endogenous Her2 protein level, primary screen, SKBR3 breast tumor cells, AlphaScreen, ATP viability (AID 461;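 active means Her2 level under about 52% in both replicate screens, with viability over 70% of control, limit read from the data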;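 on Her2 level: lower value means less Her2 protein in the cells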;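 on viability: percent of carrier control wells set as 100% viability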); details: 18-24 h, measured here: SKBR3 viability, ATP luminescence, at 10 µM
[2] = biological target: Receptor tyrosine-protein kinase erbB-2 (Homo sapiens) (UniProt P04626); assay: as above; details: 18-24 h, at 10 µM, stronger effect = lower value
Chain of Receptor tyrosine-protein kinase erbB-2 (Homo sapiens) (P04626 whole entry, looked up): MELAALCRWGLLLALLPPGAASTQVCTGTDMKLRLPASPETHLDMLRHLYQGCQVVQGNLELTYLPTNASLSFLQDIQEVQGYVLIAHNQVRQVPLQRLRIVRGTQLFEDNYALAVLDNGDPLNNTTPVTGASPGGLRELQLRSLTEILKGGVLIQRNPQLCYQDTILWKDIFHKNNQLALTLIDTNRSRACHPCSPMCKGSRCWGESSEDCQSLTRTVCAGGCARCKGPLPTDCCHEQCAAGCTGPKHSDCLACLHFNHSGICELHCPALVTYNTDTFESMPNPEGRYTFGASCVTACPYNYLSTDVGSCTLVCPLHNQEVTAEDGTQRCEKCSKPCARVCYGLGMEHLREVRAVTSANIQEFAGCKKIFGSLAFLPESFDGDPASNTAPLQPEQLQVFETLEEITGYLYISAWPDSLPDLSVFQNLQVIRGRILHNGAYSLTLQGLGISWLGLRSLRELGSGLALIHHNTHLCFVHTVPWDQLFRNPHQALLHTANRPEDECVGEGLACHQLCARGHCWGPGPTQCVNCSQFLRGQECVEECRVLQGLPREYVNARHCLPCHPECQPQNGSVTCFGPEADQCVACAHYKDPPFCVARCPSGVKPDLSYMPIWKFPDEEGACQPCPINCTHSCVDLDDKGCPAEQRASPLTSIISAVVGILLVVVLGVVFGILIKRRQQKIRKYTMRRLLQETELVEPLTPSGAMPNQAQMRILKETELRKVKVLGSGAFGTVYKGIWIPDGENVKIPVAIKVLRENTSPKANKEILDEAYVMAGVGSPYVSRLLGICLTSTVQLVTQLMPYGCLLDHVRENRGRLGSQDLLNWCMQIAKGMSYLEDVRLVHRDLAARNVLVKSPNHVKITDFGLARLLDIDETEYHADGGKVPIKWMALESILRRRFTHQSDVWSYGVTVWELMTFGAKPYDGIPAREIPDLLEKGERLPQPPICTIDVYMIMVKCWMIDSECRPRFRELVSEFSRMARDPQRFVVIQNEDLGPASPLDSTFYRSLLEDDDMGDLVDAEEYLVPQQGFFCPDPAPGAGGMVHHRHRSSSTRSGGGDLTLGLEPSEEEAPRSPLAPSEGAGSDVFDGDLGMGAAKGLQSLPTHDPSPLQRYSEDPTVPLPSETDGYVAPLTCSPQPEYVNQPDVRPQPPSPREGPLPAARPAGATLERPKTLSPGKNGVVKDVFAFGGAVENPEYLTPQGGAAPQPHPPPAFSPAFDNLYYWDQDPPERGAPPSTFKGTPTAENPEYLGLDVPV

[3] = SK-BR-3 cell growth inhibitors, pilot screen, 24 h, human (AID 572;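 active means viability at or below 10% of carrier control in both of two separate runs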;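 further: compound exposure lasted between 18 and 24 h rather than exactly 24 h; 100% = carrier-treated control wells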); details: SK-BR-3 viability, CellTiter-Glo luminescence, at 10 µM, stronger effect = lower value
[4] = HUVEC growth inhibition – cell-based, human, primary screen (AID 575;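 active means viability at or below 30% in both replicate assays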;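 further: 100% = median of untreated cell wells with 0.1% DMSO on each plate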); details: HUVEC proliferation, CellTiter-Glo luminescence, 72 h; at 10 µM; stronger effect = lower value
Procedure, shortened: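 System: primary human umbilical vein endothelial cells; Quantity: 1250 endothelial cells in each well; Buffer or medium: supplemented EBM, 2% fetal bovine serum; Doses: one dose, 10 µM final, 0.1% DMSO; Incubation: 72 h compound incubation; Technique: ATP-based CellTiter-Glo luminescent read; Evaluation: percent of median DMSO-control luminescence; Controls: vehicle and MePR control wells.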

[5] = growth inhibitors of H69AR lung tumor, primary screen, human, duplicate replicates (AID 580); details: H69AR lung tumor cells viability, ATP luminescence, 72 h; at 10 µM; stronger effect = lower value;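 further: 100% = mean luminescence of untreated wells and 0% = no signal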
[6] = reversal of MRP1-mediated doxorubicin resistance, pilot screen, H69AR cells, doxorubicin co-treatment (AID 601;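 active means viability loss from added drug above about 55%, and viability with drug at most 40%, in both replicates, limit read from the data, passing the limit was not always enough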); details: CellTiter-Glo, 72 h, at 10 µM; for differential viability (reversal): stronger effect = higher value
[7] = 384-well plate pilot, post-Golgi transport modulator project, inhibition of yeast transport mutant growth (AID 636; in the data active means inhibition above about 31%); details: absorbance 615 nm, about 18 h, stronger effect = higher value
[8] = growth suppression of yeast trafficking mutant, preliminary HTS, modulators of trafficking downstream of Golgi apparatus project, 1536-format plate, OD 615 nm (AID 637; in the data active means inhibition above about 30%); details: yeast transport mutant growth, absorbance 615 nm, 18 h; stronger effect = higher value
[9] = H69AR cells + 2 uM doxorubicin, measured here: viability with 2 uM doxorubicin, stronger effect = lower value
[10] = H69AR cells, compound alone cytotoxicity

| Structure (SMILES) | viability [1] | Her2 level [2] | viability [3] | viability [4] | viability [5] | differential viability (reversal) ([6]; H69AR cells + 2 uM doxorubicin) | viability [6, 9] | viability [6, 10] | inhibition [7] | inhibition [8] |
| --- | --- | --- | --- | --- | --- | --- | --- | --- | --- | --- |
| CCOC(=O)c1ccccc1NC(=O)COC(=O)C1=COCCO1 | 98.5% | 92% (inactive) | 98.5% (inactive) | 96.7% (inactive) | 88.7% (inactive) | -13.3% (inactive) | 102% | 88.7% | -5.81% (inactive) | 3% (inactive) |
| c1ccc2nc(-c3nc4ccccc4[nH]3)ccc2c1 | 104% | 74% (inactive) | 104% (inactive) | 55.2% (inactive) | 66.6% (inactive) | -3.97% (inactive) | 70.6% | 66.6% | 0% (inactive) | -1.64% (inactive) |
| CSCCC(NC(=O)c1ccco1)C(=O)O (stereo not given) | 97.5% | 110% (inactive) | 97.5% (inactive) | 112% (inactive) | 91.8% (inactive) | 0.86% (inactive) | 91% | 91.8% | -0.93% (inactive) | 15% (inactive) |
| COc1cccc(C(c2nnnn2CCc2ccccc2)N2CCN(c3ccccc3)CC2)c1OC (stereo not given) | 91% | 88% (inactive) | 91% (inactive) | 109% (inactive) | 83.1% (inactive) | -7.96% (inactive) | 91% | 83.1% | 13.1% (inactive) | -1.13% (inactive) |
| O=C(CN1CCN(Cc2ccc3c(c2)OCO3)CC1)Nc1ccc2c(c1)OCCO2 | 97% | 89.5% (inactive) | 97% (inactive) | 93.8% (inactive) | 94.4% (inactive) | 16.4% (inactive) | 78% | 94.4% | -2.43% (inactive) | -1.27% (inactive) |
| CCOC(=O)N1CCC(N2C(=O)c3ccc(C(=O)NCc4ccco4)cc3C2=O)CC1 | 95.5% | 94% (inactive) | 95.5% (inactive) | 79.6% (inactive) | 85.9% (inactive) | 4.97% (inactive) | 81% | 85.9% | 0% (inactive) | -0.17% (inactive) |
| N#Cc1c(N)nc2c(c1-c1ccncc1)CCCCC2 | 102% | 86.5% (inactive) | 102% (inactive) | 78.2% (inactive) | 90.7% (inactive) | -3.37% (inactive) | 94% | 90.7% | -4.4% (inactive) | 4.43% (inactive) |
| CCOc1cccc(-c2nnc3sc(COc4ccc(OC)cc4)nn23)c1 | 72.5% | 102% (inactive) | 72.5% (inactive) | 68.3% (inactive) | 85.5% (inactive) | -1.33% (inactive) | 86.9% | 85.5% | -1.95% (inactive) | -6.39% (inactive) |
| COc1cccc(NC(=O)COc2ccccc2C(N)=O)c1 | 93.5% | 110% (inactive) | 93.5% (inactive) | 83.1% (inactive) | 105% (inactive) | 16% (inactive) | 88.7% | 105% | 0% (inactive) | -7.9% (inactive) |
| Cc1cc(C)n(-c2nc3c(c(=O)n(Cc4ccc(Cl)c(Cl)c4)c(=O)n3C)n2C)n1 | 103% | 99% (inactive) | 103% (inactive) | 93% (inactive) | 95.6% (inactive) | 5.92% (inactive) | 89.6% | 95.6% | -1.69% (inactive) | -3.65% (inactive) |
| Cc1ccc(-c2nn(C)c(=O)c3ccccc23)cc1S(=O)(=O)NCCN1CCOCC1 | 87% | 121% (inactive) | 87% (inactive) | 98.6% (inactive) | 93.3% (inactive) | 5.54% (inactive) | 87.8% | 93.3% | 6.8% (inactive) | -6.35% (inactive) |
| CC(=O)N1CCc2cc(S(=O)(=O)CCC(=O)N3CCN(c4ccccn4)CC3)ccc21 | 91.5% | 98% (inactive) | 91.5% (inactive) | 105% (inactive) | 98% (inactive) | 6.38% (inactive) | 91.6% | 98% | 4.67% (inactive) | 12% (inactive) |
| COc1cc(S(=O)(=O)NC2CCCCC2)ccc1Cl | 94.5% | 84.5% (inactive) | 94.5% (inactive) | 82.3% (inactive) | 92.7% (inactive) | 7.43% (inactive) | 85.3% | 92.7% | -3.95% (inactive) | -2.7% (inactive) |
| COC(=O)[C@@H](NC(=O)NCc1ccccc1Cl)C(C)C | 95% | 123% (inactive) | 95% (inactive) | 84.9% (inactive) | 94.4% (inactive) | -1.47% (inactive) | 95.9% | 94.4% | -1.17% (inactive) | -9.5% (inactive) |
| Cc1cccn2c(=O)c3cc(C#N)c(=NC(=O)c4cccnc4)n(CC4CCCO4)c3nc12 (stereo not given) | 92.5% | 108% (inactive) | 92.5% (inactive) | 94.4% (inactive) | 71.1% (inactive) | 27% (inactive) | 44.1% | 71.1% | -1.18% (inactive) | -9.35% (inactive) |
| CN(C)/C=C(\C#N)c1nc2ccccc2[nH]1 | 85% | 90% (inactive) | 85% (inactive) | 97.6% (inactive) | 98% (inactive) | 20.9% (inactive) | 77% | 98% | 2.37% (inactive) | -8.36% (inactive) |

| Structure (SMILES) | viability [1] | Her2 level [2] | viability [3] | viability [4] | viability [5] | differential viability (reversal) ([6]; H69AR cells + 2 uM doxorubicin) | viability [6, 9] | viability [6, 10] | inhibition [7] | inhibition [8] |
| --- | --- | --- | --- | --- | --- | --- | --- | --- | --- | --- |
| CCOC(=O)c1ccc(N2C(=O)CC(N3CCN(C/C=C/c4ccccc4)CC3)C2=O)cc1 (stereo not given) | 84% | 91.5% (inactive) | 84% (inactive) | 91.4% (inactive) | 84.3% (inactive) | -1.62% (inactive) | 85.9% | 84.3% | -0.64% (inactive) | -2.5% (inactive) |
| O=C(Nc1nc(-c2ccccc2)cs1)C1CCCCN1S(=O)(=O)c1ccccc1 (stereo not given) | 100% | 80% (inactive) | 100% (inactive) | 71.5% (inactive) | 73.8% (inactive) | -18.2% (inactive) | 92% | 73.8% | -0.13% (inactive) | 11.4% (inactive) |
| COc1ccc(CNc2nc(NCc3ccc(OC)cc3)n(S(C)(=O)=O)n2)cc1 | 104% | 114% (inactive) | 104% (inactive) | 92.6% (inactive) | 110% (inactive) | 8.61% (inactive) | 101% | 110% | 0% (inactive) | 0.82% (inactive) |
| O=C(c1cccs1)N1CCN=C1SCc1ccccc1 | 120% | 74.5% (inactive) | 120% (inactive) | 60.8% (inactive) | 90.4% (inactive) | 6.13% (inactive) | 84.2% | 90.4% | 3.51% (inactive) | -0.66% (inactive) |
| O=C(CSc1ncnc2ccccc12)NCCCO | 104% | 80% (inactive) | 104% (inactive) | 103% (inactive) | 103% (inactive) | 12.2% (inactive) | 91.1% | 103% | -0.65% (inactive) | 4.92% (inactive) |
| O=C1CC(Cc2ccccc2)C(=O)N1CCCn1ccnc1 (stereo not given) | 101% | 102% (inactive) | 101% (inactive) | 103% (inactive) | 92.2% (inactive) | 8.18% (inactive) | 84% | 92.2% | -3.85% (inactive) | -0.5% (inactive) |
| Cc1ccc(-c2nc3ccccc3[nH]2)s1 | 74% | 95.5% (inactive) | 74% (inactive) | 59.8% (inactive) | 58.8% (inactive) | 4.25% (inactive) | 54.5% | 58.8% | 0.77% (inactive) | -9% (inactive) |
| CC(=O)C1=C(O)C(=O)N(c2ccc(C(=O)O)cc2)C1c1ccccc1 (stereo not given) | 107% | 89% (inactive) | 107% (inactive) | 117% (inactive) | 102% (inactive) | 5.88% (inactive) | 95.7% | 102% | -0.66% (inactive) | 1.8% (inactive) |
| COc1cccc(NC(=O)N2CCCC2C(=O)NC(C)C)c1 (stereo not given) | 112% | 78% (inactive) | 112% (inactive) | 82.6% (inactive) | 99.1% (inactive) | 11.2% (inactive) | 87.8% | 99.1% | -5.07% (inactive) | 9.51% (inactive) |
| O=C(Nc1ccc(N2CCN(Cc3ccccc3Cl)CC2)cc1)c1cccnc1 | 91% | 108% (inactive) | 91% (inactive) | 117% (inactive) | 103% (inactive) | 5.44% (inactive) | 98% | 103% | 2.16% (inactive) | 0.82% (inactive) |
| CCC1C(=O)N=C(SCC(=O)Nc2cccc3ccccc23)NC1=O (stereo not given) | 112% | 100% (inactive) | 112% (inactive) | 106% (inactive) | 82.3% (inactive) | -9.84% (inactive) | 92.1% | 82.3% | -3.24% (inactive) | 0.63% (inactive) |
| O=C(NC(C(=O)c1ccccc1)n1ccc(=O)[nH]c1=O)c1ccccc1 (stereo not given) | 98.5% | 99% (inactive) | 98.5% (inactive) | 98.8% (inactive) | 91.2% (inactive) | 6.79% (inactive) | 84.4% | 91.2% | -0.93% (inactive) | 23.1% (inactive) |
| CCOc1ccc2[nH]c(=O)c(CN(CCOC)C(=O)N3CCOCC3)cc2c1 | 97% | 90% (inactive) | 97% (inactive) | 102% (inactive) | 92.1% (inactive) | -8.59% (inactive) | 101% | 92.1% | -3.33% (inactive) | 4.59% (inactive) |
| O=C(CSc1nnc(CNC(=O)c2cccs2)o1)NCCc1ccccc1 | 104% | 103% (inactive) | 104% (inactive) | 92.4% (inactive) | 101% (inactive) | 2.05% (inactive) | 98.6% | 101% | -0.9% (inactive) | -3% (inactive) |
| Nc1nc(-n2cnnc2)nn1-c1ccccc1 | 92% | 116% (inactive) | 92% (inactive) | 85.6% (inactive) | 101% (inactive) | 11.4% (inactive) | 89.9% | 101% | 0.13% (inactive) | -8.5% (inactive) |
| Cc1cccc(N2CN=c3s/c(=C\c4ccncc4)c(=O)n3C2)c1 | 86.5% | 68% (inactive) | 86.5% (inactive) | 77.4% (inactive) | 80.8% (inactive) | -10.2% (inactive) | 91% | 80.8% | -1.32% (inactive) | -2.42% (inactive) |
